Test results: ChEMBL document CHEMBL3045023, “Design, synthesis, and antiviral activity evaluation of phenanthrene-based antofine derivatives” (2012)

Key:
Type in all cases: functional
[1] = test system: Tobacco mosaic virus; experiment: Antiviral activity against Tobacco mosaic virus (TMV) assessed as inhibition of viral growth at 500 ug/mL; details: read-out: GI
Summary of the method: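 Leaves of 5–6-growth-stage tobacco were rub-inoculated with TMV juice (5.88 × 10−2 μg/mL), then cut into halves along the main vein. One half was immersed in 500 μg/mL compound and the other in double-distilled water, each for 20 min. Halves were cultured at 25 °C for 72 h, with at least 3 replicates. Inhibition % = (control − treated average lesion number)/control × 100.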

[2] = test system: Tobacco mosaic virus; experiment: Antiviral activity against Tobacco mosaic virus (TMV) inoculation on Nicotiana tabacum L. whole leaves assessed as virus infection protective effect at 500 ug/mL measured 3 to 4 days post inoculation
Summary of the method: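 On N. tabacum L. leaves of the same age, compound was smeared on the left half and solvent on the right half as control. After 12 h, leaves were dusted with silicon carbide, brush-inoculated with TMV (6 × 10−3 mg/mL), then washed. Local lesions were counted 3–4 days later, in triplicate. Inhibition % was calculated from average lesion numbers versus control.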

[3] = test system: Tobacco mosaic virus; experiment: Antiviral activity against Tobacco mosaic virus (TMV) inoculation on Nicotiana tabacum L. whole leaves assessed as virus infection curative effect at 500 ug/mL measured 3 to 4 days post inoculation
Summary of the method: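 Whole N. tabacum L. leaves of the same age were inoculated with TMV (6.0 × 10−3 mg/mL), then washed and dried. Compound was then smeared on the left half and solvent on the right half as control. Local lesions were counted 3–4 days post-inoculation, in triplicate. Inhibition % was calculated from average lesion numbers versus control.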

[4] = test system: Tobacco mosaic virus; experiment: Antiviral activity against Tobacco mosaic virus (TMV) inoculation on Nicotiana tabacum L. whole leaves assessed as virus inactivation effect at 500 ug/mL measured 3 to 4 days post inoculation
Summary of the method: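 TMV was mixed with an equal volume of compound solution for 30 min. The mixture was inoculated on the left half of N. tabacum L. leaves, and virus mixed with solvent on the right half as control. Local lesions were recorded 3–4 days post-inoculation, in triplicate. Inhibition % was calculated from average lesion numbers versus control.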

Compound	inhibition of growth at 500 µg/mL [1] [%]	Activity [2] [%]	Activity [3] [%]	Activity [4] [%]
O=C1NCNC(=O)N1	50			
CCN(CC)C(=O)[C@H]1CCCCN1Cc1c(Br)c2cc(OC)c(OC)cc2c2cc(OC)c(OC)cc12	23.5	21.7	14.2	13.7
CC(=O)N1CN(C(C)=O)C(=O)NC1=O	50			
CCN(CC)C(=O)[C@@H]1CCCCN1Cc1c(Br)c2cc(OC)c(OC)cc2c2cc(OC)ccc12	30.7	34.3	26.4	25.2
CCN(CC)C(=O)[C@H]1CCCCN1Cc1c(Br)c2cc(OC)c(OC)cc2c2cc(OC)ccc12	12.1	21.3	17.6	15.4
COc1ccc2c(CN3CCC[C@H]3C(N)=O)c(Br)c3cc(OC)c(OC)cc3c2c1	0	0	5.6	14.5
COc1cc2c(Br)c(CN3CCC[C@H]3C#N)c3cc(OC)c(OC)cc3c2cc1OC	24.7	33.3	18.2	10.3
COc1ccc2c(Br)c(CN3CCC[C@H]3C#N)c3cc(OC)c(OC)cc3c2c1	20.9	24.5	18.9	27.7
COc1ccc2c(CN3CCC[C@H]3C#N)c(Br)c3cc(OC)c(OC)cc3c2c1	22.7	15.3	20.5	12.6
CCN(CC)C(=O)c1cccn1Cc1c(Br)c2cc(OC)c(OC)cc2c2cc(OC)c(OC)cc12	18.2	13.1	10.6	20
CCN(CC)C(=O)[C@@H]1CCCN1Cc1c(Br)c2cc(OC)c(OC)cc2c2cc(OC)c(OC)cc12	17.2	25.3	21.6	22
CCN(CC)C(=O)[C@H]1CCCN1Cc1c(Br)c2cc(OC)c(OC)cc2c2cc(OC)c(OC)cc12	33.3	27.6	30.2	21.3
CCN(CC)C(=O)[C@@H]1CCCN1Cc1c(Br)c2ccc(OC)cc2c2cc(OC)c(OC)cc12	12.5	16.8	8.9	23.7
CCN(CC)C(=O)[C@H]1CCCN1Cc1c(Br)c2ccc(OC)cc2c2cc(OC)c(OC)cc12	35.6	27.1	31.6	26.9
CCN(CC)C(=O)[C@@H]1CCCN1Cc1c(Br)c2ccc(OC)c(Br)c2c2cc(OC)c(OC)cc12	19.6	15.3	22.3	17.8
CCN(CC)C(=O)[C@H]1CCCN1Cc1c(Br)c2ccc(OC)c(Br)c2c2cc(OC)c(OC)cc12	22.4	20.3	13.3	10.4
CCN(CC)C(=O)[C@@H]1CCCN1Cc1c(Br)c2cc(OC)c(OC)cc2c2cc(OC)ccc12	23.5	18.9	14.2	15.7
CCN(CC)C(=O)[C@H]1CCCN1Cc1c(Br)c2cc(OC)c(OC)cc2c2cc(OC)ccc12	35.7	33.1	31.4	27.6
CCN(CC)C(=O)[C@@H]1CCCN1Cc1c(Br)c2cc(OC)c(OC)cc2c2c(Br)c(OC)ccc12	32.5	26.1	23.5	20.7
CCN(CC)C(=O)[C@H]1CCCN1Cc1c(Br)c2cc(OC)c(OC)cc2c2c(Br)c(OC)ccc12	42.6	39.2	35.8	30.2
CCN(CC)C(=O)[C@@H]1CCCCN1Cc1c(Br)c2cc(OC)c(OC)cc2c2cc(OC)c(OC)cc12	19.7	28.5	26.3	21.5
COc1cc2cc(C(=O)N3CCC[C@H]3C(N)=O)c3cc(OC)c(OC)cc3c2cc1OC	27	24.3	23.5	25.3

Compound	inhibition of growth at 500 µg/mL [1] [%]	Activity [2] [%]	Activity [3] [%]	Activity [4] [%]
COc1cc2cc(C(=O)N3CCC[C@H]3C#N)c3cc(OC)c(OC)cc3c2cc1OC	12.5	10.3	15.6	17.6
COc1cc2cc(C(=O)N3CCC[C@H]3CO)c3cc(OC)c(OC)cc3c2cc1OC	32.8	25.6	30.2	29.5
COc1cc2cc(C(=O)N3CCC[C@H]3C=O)c3cc(OC)c(OC)cc3c2cc1OC	22.2	21.4	20.3	15.2
COc1cc2cc(C(=O)N3CCC[C@H]3CBr)c3cc(OC)c(OC)cc3c2cc1OC	21.9	36.9	26.7	27.6
COc1ccc(/C=C(/C(=O)O)c2ccc(OC)c(OC)c2)cc1OC	2.3	1.9	2.7	4.1
COC(=O)[C@@H]1CCCN1C(=O)/C(=C/c1ccc(OC)c(OC)c1)c1ccc(OC)c(OC)c1	17.5	23.6	17.2	21.1
COc1ccc(/C=C(/C(=O)N2CCC[C@H]2CO)c2ccc(OC)c(OC)c2)cc1OC	11.7	19.3	18.1	20.9
COc1cc2c(Br)c(CBr)c3cc(OC)c(OC)cc3c2cc1OC	6.1	5.2	1.8	4.3
COc1cc2c(Br)c(CN3CCC[C@H]3C(=N)OC(C)(C)C)c3cc(OC)c(OC)cc3c2cc1OC	39.7	42.2	40.3	36.6
COc1cc2cc(CN3C(=O)CC[C@H]3C(=O)OC(C)(C)C)c3cc(OC)c(OC)cc3c2cc1OC	14.2	23.5	16.8	27.1
COc1cc2cc(CN3C(=O)CC[C@H]3C(=O)O)c3cc(OC)c(OC)cc3c2cc1OC	32.4	35.3	25.6	33.7
COc1cc2cc(CN3CCC[C@H]3CO)c3cc(OC)c(OC)cc3c2cc1OC	15.9	25.2	23.5	17.4
COc1cc2cc(CN3CCC[C@H]3CBr)c3cc(OC)c(OC)cc3c2cc1OC	32.1	21.1	16.3	20.3
COc1cc2cc(CN3CCCCC3)c3cc(OC)c(OC)cc3c2cc1OC	38.4	35.9	35.2	30
COC(=O)[C@@H]1CCCN1Cc1c(Br)c2cc(OC)c(OC)cc2c2cc(OC)c(OC)cc12	19.6	33.3	27.8	21.4
COc1cc2c(Br)c(CN3CCC[C@H]3C(=O)O)c3cc(OC)c(OC)cc3c2cc1OC	20.4	10.2	13.5	17
COc1cc2c(Br)c(CN3CCC[C@H]3C(N)=O)c3cc(OC)c(OC)cc3c2cc1OC	44.3	39.5	36.6	42.1
COc1cc2c(Br)c(CN3CCC[C@@H]3C(N)=O)c3cc(OC)c(OC)cc3c2cc1OC	10.5	15.3	12.2	0
COc1ccc2c(Br)c(CN3CCC[C@H]3C(N)=O)c3cc(OC)c(OC)cc3c2c1	35.5	32.4	30.7	12.3
COc1cc2cc(C(=O)O)c3cc(OC)c(OC)cc3c2cc1OC	0	4.8	3.6	4.2
COc1cc2cc(C(=O)N3CCCCC3)c3cc(OC)c(OC)cc3c2cc1OC	32.5	30.6	28.9	24.5
NC(=O)c1ncn([C@@H]2O[C@H](CO)[C@@H](O)[C@H]2O)n1 [RIBAVIRIN]	38.5	34.2	34.5	32.1
